Screening results as filed in PubChem BioAssay.
aDG glyco act: alpha-DG glycosylation activation | Pro5-aDG cells, alpha-DG glycosylation AlphaScreen (IIH6); 0% Pro5, 100% B10-LARGE cell signal | activation, % at 10 µM | hit rate 0.22% among 360,000 | AID 624168;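 active means activation of at least 8% versus controls, or a plate z-score of at least 8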;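 further: Pro5 are CHO cells carrying HIG-tagged alpha-DG that lacks glycosylation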
Vif inh: blocks HIV Vif function; HEK293T cells, Vif self-association by quenched fluorescence, imaging, 24 h; inhibition, % at 7.49 µM; hit rate 0.35% among 340,000; AID 602346; in the data active means inhibition above about 50%, passing the limit was not always enough
N-glyco inh: blocks N-linked glycosylation in D54 reporter cells; reporter increase, % at 12.5 µM; hit rate 0.23% among 360,000; D54 ERlucT glycosylation luciferase reporter, 24 h; percent of 100 nM tunicamycin response; AID 588692;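 active means mean luciferase reporter signal, scaled so untreated is 0 and the glycosylation-blocking control 100, at or above a set limit in every replicate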;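 further: luciferase carries N-glycosylation sites so blocking glycosylation raises the light; 0% = median of neutral control wells and 100% = median of 100 nM tunicamycin wells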
bovine MsrA act: activates bovine MsrA enzyme; purified bovine MsrA, absorbance read-out; activation, % at 10.6 µM; hit rate 0.3% among 360,000; in the data active means activation above about 7.5%;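 further: 0% = vehicle and 100% = reference activator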
MsrA inh: inhibitors of bovine MsrA; hit rate 0.75% among 360,000; inhibition, % at 15.5 µM; purified bovine MsrA, absorbance read-out; in the data active means inhibition above about 4.5%;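 further: 0% = vehicle wells with enzyme and 100% = reference inhibitor wells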
UCH37 DUB inh: inhibitors of human deubiquitinating enzyme UCH37. inhibition, % (test concentration not listed). hit rate 0.33% among 330,000. Q9Y5K5. purified proteasome/UCH37, Ub-AMC cleavage fluorescence. AID 588478;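 active means mean inhibition over replicate wells above about 20%, limit read from the data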;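 further: 0% = compound-free wells with enzyme and 100% = wells lacking proteasome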
Target sequence (Q9Y5K5 whole entry, looked up): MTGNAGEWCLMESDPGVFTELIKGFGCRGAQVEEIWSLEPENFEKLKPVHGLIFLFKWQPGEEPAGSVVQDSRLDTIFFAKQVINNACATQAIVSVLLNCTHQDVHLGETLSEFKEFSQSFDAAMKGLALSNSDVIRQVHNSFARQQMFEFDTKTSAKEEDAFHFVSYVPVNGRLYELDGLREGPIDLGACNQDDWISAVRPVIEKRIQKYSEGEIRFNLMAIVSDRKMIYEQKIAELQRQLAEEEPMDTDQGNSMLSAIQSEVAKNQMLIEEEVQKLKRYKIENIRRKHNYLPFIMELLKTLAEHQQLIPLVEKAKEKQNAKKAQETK
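system = Proteasome-associated human UCH37 deubiquitinase | amount = 0.15 nM proteasome as dispensed | medium = pH 7.4 Tris-HCl (50 mM) with ovalbumin, ATP-MgCl2, DTT | incubation = 30 min preincubation with enzyme, 25 min cleavage at room temperature | detection = AMC fluorescence 355/460 nm | read-out basis = percent inhibition | controls = no-proteasome and no-compound wells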
aDG conf: alpha-DG glycosylation activation, confirmation. shares compounds with aDG glyco act. Pro5-aDG cells, IIH6 AlphaLISA; scaled to LARGE-overexpressing B10 cells as 100%. activation, % at 10 µM (by protocol). hit rate 17% among 600. AID 651671;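 active means activation of at least 7% in one or more replicates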;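 further: cells exposed to compound for two days before detection; 0% = DMSO-treated Pro5 cells and 100% = DMSO-treated B10-LARGE cells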
The depositor's hits bear a star; i = inactive; . = no result shown. Hits are enriched below; roughly 1.9% of the tested compounds scored in any of these assays.

SMILES	aDG glyco act	Vif inh	N-glyco inh	bovine MsrA act	MsrA inh	UCH37 DUB inh	aDG conf
OC1(c2ccc(OC(F)F)cc2)CSC(=Nc2cccnc2)N1C1CC1 (configuration not stated)	6.9*	-50.9	-2.9	-3.9	0.6	-1.4	0.2
Cc1cc(C)n(CCNC(=O)[C@H]2O[C@@H](n3ccc(=O)[nH]c3=O)[C@H](O)[C@@H]2O)n1	21.2*	.	0.3	-10.6	1.2	.	0.5
Clc1ccc(CNCCCSc2ncccn2)cc1Cl	2.4*	21.8	-0.7	5.2	-0.9	-1.3	-0.1
CCOC(=O)c1sc(N=CN(C)C)nc1C	.	.	.	.	.	8.8	.
O=C(c1cc(COc2c(F)cccc2F)on1)N1CCC(c2ccncc2)CC1	9.2*	-4.6	-5.8	-1.4	-1.9	1.2	-0.1
CN1CCN(c2ccc(S(=O)(=O)N3CCCCC3)cc2NC(=O)/C=C/c2ccc(OC(F)F)cc2)CC1	7.5*	1.7	-6.2	-7.2	-0.1	6.2	17.3*
O=C(NN=CC1CCCCC1)c1ccccc1-n1cccc1	.	.	.	.	.	0.3	.
Cc1ccc2[nH]c(=O)c(CN(CCCN(C)C)C(=S)NCCc3ccccc3)cc2c1	1.6	8.0	1.5	-1.9	-0.2	-0.8	.
CCc1ccc(Nc2cc(=O)n(C3CCCCC3)c(=O)[nH]2)cc1	6.9*	-18.8	0.4	-0.1	0.8	-1.2	-0.6
COC(=O)c1ccc(NC(=O)c2ccc(NS(=O)(=O)c3cccc4cccnc34)cc2)cc1	0.1	4.0	14.4	-2.4	.	6.1	.
CCN(CC)S(=O)(=O)c1ccc(N/N=C(\C)c2ccc3c(c2)OCO3)c([N+](=O)[O-])c1	-0.7	21.9	-4.2	-4.1	-0.9	.	.
O=C(/C=C/c1ccc2c(c1)OCO2)N1CCN(c2ccc(Cl)cc2)CC1	15.0*	-6.8	1.6	-5.1	0.1	0.3	1.1
CCOc1ccc(CCNC(=O)CS(=O)(=O)Cc2nc(-c3ccc(OC)cc3)oc2C)cc1	0.2	-1.4	1.9	-7.5	-1.2	1.8	.
C[C@H](CO)N1C[C@H](C)[C@@H](CN(C)S(=O)(=O)c2ccccc2)OCCCC[C@H](C)Oc2ccc(NC(=O)CCC(F)(F)F)cc2C1=O	3.4*	-0.7	-1.9	-7.5	0.6	.	-0.2
CCOC(=O)N1CCN(C(=O)c2cc(COc3ccc4ncccc4c3)on2)CC1	7.8*	-28.6	1.1	-9.3	2.5	-2.6	1.2
CCOc1ccc(N=C2NC(=O)S/C2=C\c2ccc(Cl)cc2)cc1	-0.4	0.1	-2.7	-11.3	0.3	2.8	.
COC(=O)c1cc2c(-c3ccccc3)cc3ccccn3c-2c1C(=O)OC	0.4	13.8	0.3	-10.8	1.1	3.2	.
N#CCC(=O)NN=Cc1c2ccccc2cc2ccccc12	.	.	.	.	.	6.0	.
NC(=O)C[n+]1cccc(C=NO)c1	.	.	.	.	.	0.5	.
CC1(C(=O)N/N=C/c2ccc([N+](=O)[O-])o2)CC1(Br)Br (configuration not stated)	4.6*	-3.5	24.1	-1.9	4.5	.	1.5
COc1ccc(CCN2C(=O)CSC2=Nc2ccc(C(C)C)cc2)cc1OC	2.9*	-17.1	1.8	2.4	0.1	.	0.2
O=S(=O)(c1ccc(Cl)cc1)N1CCN(c2ncnc3sccc23)CC1	4.8*	-7.8	-1.4	-1.2	-1.6	0.8	0.9
COc1ccc(C(C)=O)cc1COC(=O)CNC(=O)C1CCCCC1	9.1*	-1.2	4.1	-1.5	0.1	4.1	0.4
CC(C)(C)NC(=O)CCN(N=Cc1ccc([N+](=O)[O-])o1)C1=NS(=O)(=O)c2ccccc21	.	.	.	.	.	5.0	.
CCS(=O)(=O)N1CCCC(C(=O)c2ccc(OC)cc2C)C1 (configuration not stated)	24.6*	4.9	-1.7	-3.9	-0.6	2.1	-0.1
SMILES	aDG glyco act	Vif inh	N-glyco inh	bovine MsrA act	MsrA inh	UCH37 DUB inh	aDG conf
Cc1ccc(S(=O)(=O)NC(=O)NCc2ccccn2)cc1	51.4*	-4.5	-0.5	-11.4	0.0	0.9	-0.6
Cc1cc(=O)oc2cc(OCC(=O)N3CCc4ccccc4C3)ccc12	4.2*	9.1	0.1	-1.1	-0.1	-10.8	0.5
CC1(C)OC(c2ccccc2)=C/C(=C/C=NNC(=O)c2ccncc2)O1	.	.	.	.	.	13.0	.
CC(=O)c1ccc(NC(=O)C2CCCC2)cc1	2.1*	-12.2	-0.3	-12.2	-0.1	2.2	-0.8
CN(C)c1nc(Oc2ccc(=O)n(C)n2)nc(N2CCOCC2)n1	6.9*	5.3	4.2	-0.5	0.7	4.0	0.2
CC(C)NC(=S)NN=Cc1ccc2c(c1)OCCO2	.	.	.	.	.	9.4	.
CCOc1cccc(C=NNC(=O)CC2C(=O)NN=C2C)c1O (configuration not stated)	.	.	.	.	.	-3.5	.
COc1ccc(C(N)c2csc(Nc3cc(Oc4ccccc4)ncn3)n2)cc1 (configuration not stated)	1.7	2.3	-7.7	1.2	-2.3	.	.
Cc1cc2ncn(N=Cc3ccc([N+](=O)[O-])s3)c2cc1C	.	.	.	.	.	1.8	.
CC1C(=NO)C(CN(C)C)C2CC1C2(C)C (configuration not stated)	.	.	.	.	.	5.5	.
Cn1nnc2cc(NC(=O)Nc3ccccc3F)ccc21	-0.1	0.4	-10.0	-3.4	1.5	.	.
Cc1csc2ncnc(NCCc3ccccn3)c12	10.4*	-0.5	-1.6	-2.5	1.9	-2.0	1.7
O=C(NCc1ccc(Cl)cc1)c1cc(-c2ccco2)on1	-0.2	.	1.1	-3.2	1.7	0.1	.
O=C(Nc1cc([N+](=O)[O-])ccc1O)NC1CCS(=O)(=O)C1 (configuration not stated)	-0.3	1.0	2.4	-6.0	0.5	10.9	.
Cn1c(=O)oc2cc(S(=O)(=O)NCCC(=O)NCCc3ccccc3)ccc21	4.3*	-11.9	-1.3	-3.1	0.4	5.0	0.7
COc1cccc(C2=NCCc3cc4c(cc32)OCO4)c1OC	0.1	-6.5	0.1	-12.9	1.7	-1.1	.
O=C(COc1ccc2ccc(=O)oc2c1)N1CCN(C(=O)C2COc3ccccc3O2)CC1 (configuration not stated)	7.8*	-0.8	-1.1	-3.7	1.1	-22.7	0.1
Cc1noc(NS(=O)(=O)c2ccc(NC(=O)c3nn(-c4ccc(F)cc4)ccc3=O)cc2)c1C	-0.2	6.5	-0.4	-3.7	1.9	12.0	.
c1ccc(Oc2nc(-c3ccccn3)nc3ccccc23)cc1	2.4*	-6.9	4.9	-3.4	1.0	3.2	2.8*
Cn1c(=O)[nH]c(=O)c2c1nc(N1CCCCC1)n2CC=NNC(=O)c1cc(Br)ccc1O	.	.	.	.	.	-8.4	.
O=C(C1CCN(c2nnc(-n3cccc3)s2)CC1)N1CCN(c2cccc(C(F)(F)F)c2)CC1	8.0*	.	-0.4	-0.2	-0.4	1.9	0.2
